{"source": "ChEMBL document CHEMBL1124663", "about": "“Design, synthesis, antineoplastic activity, and chemical properties of bis(carbamate) derivatives of 4,5-bis(hydroxymethyl)imidazole” (J Med Chem, 1989)", "key": {"Mus musculus [1]": {"test_system": "Mus musculus", "assay": "Body weight difference (BWD) of test animals administered with 50 mg/kg compound is determined on day 5 for P388 tumor cells", "format": "functional", "summary_of_the_method": "(§1)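 P388 leukaemia: about 10^6 cells in ascitic fluid inoculated ip on day 0 (CD2F1 mice). Compound given ip in normal saline as a freshly prepared solution or suspension, once daily on days 1–5. Treated-minus-control body weight difference in g, taken as day 5 minus day 1 weight. Groups of six.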"}, "Mus musculus [2]": {"test_system": "Mus musculus", "assay": "Body weight difference (BWD) of test animals administered with 60 mg/kg compound is determined on […] tumor cells", "format": "functional", "summary_of_the_method": "(§2)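 MX-1 human mammary xenograft: solid tumour fragment (1 mm3, 0.5 mg) placed as a subrenal capsule implant on day 0 in NCR-nu mice. Fresh saline suspension dosed ip on days 1, 5 and 9. Body weight difference in g (treated minus control) recorded. Assay evaluated on day 11. Six mice per group.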"}, "Mus musculus [3]": {"test_system": "Mus musculus", "assay": "Body weight difference (BWD) of test animals administered with 100 mg/kg compound is determined on […] tumor cells", "format": "functional", "summary_of_the_method": "as §2"}, "Mus musculus [4]": {"test_system": "Mus musculus", "assay": "Body weight difference (BWD) of test animals administered with 100 mg/kg compound is determined on day 5 for P388 tumor cells", "format": "functional", "summary_of_the_method": "as §1"}, "Mus musculus [5]": {"test_system": "Mus musculus", "assay": "Body weight difference (BWD) of test animals administered with 12.5 mg/kg compound is determined on day 5 for L1210 tumor cells", "format": "functional", "summary_of_the_method": "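L1210 leukaemia: 10^5 cells implanted ip on day 0 in mice. Freshly prepared saline suspension given ip once daily on days 1–5. Body weight difference in g (treated minus control) taken as day 5 minus day 1. Six animals per dose.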"}, "Mus musculus [6]": {"test_system": "Mus musculus", "assay": "Body Weight Difference (BWD) of test animals administered with 6.25 mg/kg compound is determined on day 5 for P388 tumor cells", "format": "functional", "summary_of_the_method": "as §1"}, "Mus musculus [7]": {"test_system": "Mus musculus", "assay": "Toxicity day evaluation was carried out on day 5 for animal dosed with 6.25 mg/kg compound; 5/6", "format": "organism-based", "set-up": "dose 6.25 mg/kg", "details": "in vivo"}, "Mus musculus [8]": {"test_system": "Mus musculus", "assay": "The toxicity day was evaluated on day 5 for L1210 tumor cells of test animals dosed with 25 mg/kg of compound; 6/6", "format": "functional", "summary_of_the_method": "(§3)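 L1210 leukaemia, 10^5 cells, implanted ip on day 0. Freshly prepared saline suspension dosed ip daily on days 1-5. Toxicity evaluated on day 5 as survivors over animals in the initial test group.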"}, "Mus musculus [9]": {"test_system": "Mus musculus", "assay": "The toxicity day was evaluated on day 5 for L1210 tumor cells of test animals dosed with 50 mg/kg of compound; 6/6", "format": "functional", "summary_of_the_method": "as §3"}, "Mus musculus [10]": {"test_system": "Mus musculus", "assay": "Toxicity day evaluation was carried out on day 5 for animal dosed with 100 mg/kg compound; 6/6", "format": "organism-based", "set-up": "dose 100 mg/kg", "details": "in vivo"}, "Mus musculus [11]": {"test_system": "Mus musculus", "assay": "Toxicity day evaluation was carried out on day 5 for animal dosed with 50 mg/kg compound; 6/6", "format": "organism-based", "set-up": "dose 50 mg/kg", "details": "in vivo"}, "Mus musculus [12]": {"test_system": "Mus musculus", "assay": "The toxicity day was […] tumor cells of test animals dosed with 400 mg/kg of compound; 1/10", "format": "functional, M5076", "summary_of_the_method": "(§4)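 M5076 sarcoma, 10^6 cells, inoculated ip into B6C3F1 mice on day 0. Fresh saline suspension given ip every fourth day (days 1, 5, 9, 13). Toxicity survivors were scored on day 5 as survivors over initial group. Body-weight difference was day 14 minus day 1.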"}, "Mus musculus [13]": {"test_system": "Mus musculus", "assay": "The […] for M5076 minus 1 tumor cells of test animals dosed with 50 mg/kg of compound; 10/10", "format": "functional", "summary_of_the_method": "as §4"}, "Mus musculus [14]": {"test_system": "Mus musculus", "assay": "Ability of 50 mg/kg of compound to kill L1210 tumor cells in mice is expressed as the log of the tumor cell population at the onset of treatment minus the log of the tumor cell population at the end of treatment", "format": "functional", "summary_of_the_method": "(§5)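 L1210 leukemia, 10^5 cells implanted ip on day 0. Drug given ip daily on days 1-5 as a saline suspension freshly prepared before each injection. Read-out is median survival of treated versus control mice (% T/C), and log cell kill is derived from it.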"}, "Mus musculus [15]": {"test_system": "Mus musculus", "assay": "The percent of the median survival time of test mice compared to control mice, administered with 100 mg/kg compound on day 14 for M5076 minus 1 tumor cells", "format": "functional", "summary_of_the_method": "(§6)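 M5076 sarcoma, 10^6 cells ip on day 0 in B6C3F1 mice. Drug given ip as a fresh saline suspension every fourth day (days 1, 5, 9, 13). % T/C is median survival of treated versus control mice, counting long-term survivors. Cures are 60-day survivors. Log cell kill is derived from this.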"}, "Mus musculus [16]": {"test_system": "Mus musculus", "assay": "The percent of the median survival time of test mice compared to control mice, administered with 200 mg/kg compound on day 14 for M5076 minus 1 tumor cells", "format": "functional", "summary_of_the_method": "as §6"}, "Mus musculus [17]": {"test_system": "Mus musculus", "assay": "The percent of the median survival time of test mice compared to control mice is % T/C which refers to tumor size in this case. It is determined for mice administered with 100 mg/kg compound on day 11 for MX-1 tumor cells", "format": "functional", "details": "route intraperitoneal", "summary_of_the_method": "(§7)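 Human MX-1 mammary xenograft, a 1 mm3 (0.5 mg) tumor fragment implanted under the renal capsule of NCR-nu mice on day 0. Drug given ip as a fresh saline suspension on days 1, 5 and 9. Tumor size is assessed on day 11. A negative % T/C is percent shrinkage relative to the initial implant. Survivors in the toxicity group are […].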"}, "Mus musculus [18]": {"test_system": "Mus musculus", "assay": "The percent of the median survival time of test mice compared to control mice is % T/C. It is determined for mice administered with 50 mg/kg compound on day 0 for LOX 1 tumor cells.", "format": "functional", "details": "route intraperitoneal"}, "Mus musculus [19]": {"test_system": "Mus musculus", "assay": "Ability of 6.25 mg/kg of compound to kill tumor cells in mice is expressed as the log of the tumor cell population at the onset of treatment minus the log of the tumor cell population at the end of treatment", "format": "functional"}, "Mus musculus [20]": {"test_system": "Mus musculus", "assay": "The toxicity day was evaluated on day 0 for LOX tumor cells of test animals dosed with 100 mg/kg of compound; 6/6", "format": "functional"}, "Mus musculus [21]": {"test_system": "Mus musculus", "assay": "The toxicity day was evaluated on day 0 for LOX tumor cells of test animals dosed with 50 mg/kg of compound; 6/6", "format": "functional"}, "Mus musculus [22]": {"test_system": "Mus musculus", "assay": "The toxicity day was evaluated on […] for MX-1 tumor cells of test animals dosed with 200 mg/kg of compound; 1/6", "format": "functional", "summary_of_the_method": "as §7"}, "Mus musculus [23]": {"test_system": "Mus musculus", "assay": "The toxicity day was evaluated […] for M5076 minus 1 tumor cells of test animals dosed with 25 mg/kg of compound; 10/10", "format": "functional", "summary_of_the_method": "as §4"}, "Mus musculus [24]": {"test_system": "Mus musculus", "assay": "The percent of the median survival time of test mice compared to control mice, administered with 25 mg/kg compound on day 14 for M5076 minus 1 tumor cells", "format": "functional", "summary_of_the_method": "as §6"}, "Mus musculus [25]": {"test_system": "Mus musculus", "assay": "The percent of the median survival time of test mice compared to control mice, administered with 50 mg/kg compound on day 5 for L1210 tumor cells", "format": "functional", "summary_of_the_method": "as §5"}, "Mus musculus [26]": {"test_system": "Mus musculus", "assay": "The percent of the median survival time of test mice compared to control mice, administered with 50 mg/kg compound on day 14 for M5076 minus 1 tumor cells", "format": "functional", "summary_of_the_method": "as §6"}, "Mus musculus [27]": {"test_system": "Mus musculus", "assay": "Toxicity day evaluation was carried out on day 5 for animal dosed with 25 mg/kg compound; 6/6", "format": "organism-based", "set-up": "dose 25 mg/kg", "details": "in vivo"}, "Mus musculus [28]": {"test_system": "Mus musculus", "assay": "Body Weight Difference (BWD) of test animals administered with 12.5 mg/kg compound is determined on day 5 for P388 tumor cells", "format": "functional", "summary_of_the_method": "as §1"}, "Mus musculus [29]": {"test_system": "Mus musculus", "assay": "Body weight difference (BWD) of test animals administered with 25 mg/kg compound is determined on day 10 for LOX tumor cells."}, "Mus musculus [30]": {"test_system": "Mus musculus", "assay": "Body weight difference (BWD) of test animals administered with 100 mg/kg compound is determined on day 10 for LOX tumor cells."}}, "data": [{"smiles": "CNC(=O)OCc1nc(SC)n(C)c1COC(=O)NC", "values": [{"measurement": "BWD", "setting": "Mus musculus [1]", "value": -2.6, "unit": "g"}, {"measurement": "BWD", "setting": "Mus musculus [2]", "value": -1.9, "unit": "g"}, {"measurement": "BWD", "setting": "Mus musculus [3]", "value": -2.7, "unit": "g"}, {"measurement": "BWD", "setting": "Mus musculus [4]", "value": -4.1, "unit": "g"}, {"measurement": "BWD", "setting": "Mus musculus [5]", "value": -0.2, "unit": "g"}, {"measurement": "BWD", "setting": "Mus musculus [6]", "value": -0.7, "unit": "g"}, {"measurement": "Survivors / animals tested", "setting": "Mus musculus [7]", "value": 5}, {"measurement": "Survivors / animals tested", "setting": "Mus musculus [8]", "value": 6}, {"measurement": "Survivors / animals tested", "setting": "Mus musculus [9]", "value": 6}, {"measurement": "Survivors / animals tested", "setting": "Mus musculus [10]", "value": 6}, {"measurement": "Survivors / animals tested", "setting": "Mus musculus [11]", "value": 6}, {"measurement": "Survivors / animals tested", "setting": "Mus musculus [12]", "value": 1}, {"measurement": "Survivors / animals tested", "setting": "Mus musculus [13]", "value": 10}, {"measurement": "KE", "setting": "Mus musculus [14]", "value": -1.94}, {"measurement": "T/C", "setting": "Mus musculus [15]", "value": 151, "unit": "%"}, {"measurement": "T/C", "setting": "Mus musculus [16]", "value": 184, "unit": "%"}, {"measurement": "T/C", "setting": "Mus musculus [17]", "value": -73, "unit": "%"}, {"measurement": "T/C", "setting": "Mus musculus [18]", "value": 231, "unit": "%"}, {"measurement": "KE", "setting": "Mus musculus [19]", "value": -0.83}, {"measurement": "Survivors / animals tested", "setting": "Mus musculus [20]", "value": 6}, {"measurement": "Survivors / animals tested", "setting": "Mus musculus [21]", "value": 6}, {"measurement": "Survivors / animals tested", "setting": "Mus musculus [22]", "value": 1}, {"measurement": "Survivors / animals tested", "setting": "Mus musculus [23]", "value": 10}, {"measurement": "T/C", "setting": "Mus musculus [24]", "value": 122, "unit": "%"}, {"measurement": "T/C", "setting": "Mus musculus [25]", "value": 124, "unit": "%"}, {"measurement": "T/C", "setting": "Mus musculus [26]", "value": 119, "unit": "%"}, {"measurement": "Survivors / animals tested", "setting": "Mus musculus [27]", "value": 6}, {"measurement": "BWD", "setting": "Mus musculus [28]", "value": -1.2, "unit": "g"}, {"measurement": "BWD", "setting": "Mus musculus [29]", "value": -3, "unit": "g"}, {"measurement": "BWD", "setting": "Mus musculus [30]", "value": -5.1, "unit": "g"}]}]}
